# A selection: hits, their analogues and other compounds. The true share with any hit is near 12%.
# WT yeast gro inh = growth inhibition of WT yeast, mitochondrial fusion screen; mitochondrial fusion phenotypic screen, WT strain; inhibition, % at 10 µM; hit rate 2.1% among 190,000; AID 1362; in the data active means inhibition above about 58%; tested in S. cerevisiae
# Lmaj promast = Leishmania major promastigote growth inhibition | Leishmania major promastigotes, resazurin fluorescence viability | inhibition, % at 10 µM | hit rate 9% among 200,000 | AID 1063; in the data active means inhibition above about 50%;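 further: promastigotes grown with compound for 44 hours at 28 °C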
# ABCB1 block = inhibitors of human ABCB1 transporter, ABCG2 counter-screen; inhibition, % at 6.6 µM; CCRF-Adr cells, JC-1 efflux, flow cytometry; AID 1326; hit rate 0.067% among 190,000; in the data active means inhibition above about 40%;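 further: 0% = vehicle and 100% = reference inhibitor; higher value means more JC-1 retained so stronger ABCB1 efflux block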
# RAM network inh = blocks the yeast RAM network; S. cerevisiae dse1pr::URA3 reporter, 5-FOA growth OD615, 2 d; analog-sensitive cbk1-as2 kinase mutant strain; inhibition, % at 50 µM; hit rate 1.8% among 190,000; AID 868;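 active means inhibition above a set limit, 3 SD over mean compound inhibition, cut at about 8.4% in these data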;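 further: 0% = DMSO-only wells with no growth and 100% = 10 µM 1-NA-PP1 full growth; inhibition rescues growth on 5-FOA so higher OD means more RAM inhibition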
# ABCG2 inh = human ABCG2 inhibition, ABCB1 as counter-screen; Q9UNQ0; IgMXP3 cells, JC-1 efflux, flow cytometry; inhibition, % at 6.6 µM; hit rate 0.1% among 190,000; AID 1325;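 active means inhibition above 80%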;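 further: 0% = DMSO and 100% = nicardipine control wells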
# Target sequence (Q9UNQ0 whole entry, looked up): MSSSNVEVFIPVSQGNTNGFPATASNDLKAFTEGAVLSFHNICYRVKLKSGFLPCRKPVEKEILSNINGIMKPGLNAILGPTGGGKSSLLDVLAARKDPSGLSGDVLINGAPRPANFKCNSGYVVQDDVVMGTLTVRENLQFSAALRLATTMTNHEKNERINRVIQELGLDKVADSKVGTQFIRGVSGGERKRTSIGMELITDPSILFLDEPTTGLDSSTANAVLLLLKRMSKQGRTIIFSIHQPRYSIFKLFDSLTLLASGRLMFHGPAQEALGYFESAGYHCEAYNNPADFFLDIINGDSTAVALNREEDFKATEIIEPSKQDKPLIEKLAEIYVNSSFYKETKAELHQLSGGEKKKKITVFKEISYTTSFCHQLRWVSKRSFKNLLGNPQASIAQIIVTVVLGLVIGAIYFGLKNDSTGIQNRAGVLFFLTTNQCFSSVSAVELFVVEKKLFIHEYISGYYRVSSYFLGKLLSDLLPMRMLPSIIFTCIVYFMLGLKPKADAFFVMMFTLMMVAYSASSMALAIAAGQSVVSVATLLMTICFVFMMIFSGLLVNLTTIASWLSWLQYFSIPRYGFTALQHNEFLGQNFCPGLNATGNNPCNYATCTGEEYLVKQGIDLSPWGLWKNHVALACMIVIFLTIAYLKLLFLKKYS
#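 test system = two drug-resistant human cell lines, ABCG2 and ABCB1 | amount = 3 million cells/mL final, two lines in 1:1 ratio | reagent = JC-1 transporter substrate | doses = one concentration, 6.6 µM final | incubation = 10 min at 25 °C | signal = flow cytometric JC-1 green MFI at 530 nm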
# Starred values were filed as active, the others as inactive; x = no result shown.
SMILES,WT yeast gro inh,Lmaj promast,ABCB1 block,RAM network inh,ABCG2 inh
COc1ccc(OCCCNCCc2ccccc2)cc1,-3.3,-10.5,0.4,1.3,4.6
Cc1cc([N+](=O)[O-])ccc1NC(=O)CSc1nccc(=O)[nH]1,-4.5,-6.8,1.2,2.5,8.2
COc1ccc(C(=O)/C=C/c2ccccc2)c(O)c1,20.7,75.0*,0.1,0.9,6.2
O=C(Oc1ccc2ccccc2c1Br)N1CCCCCC1,70.5*,0.1,0.4,1.1,1.4
Cc1noc(C)c1COc1cccc(C(=O)OC(C)C(=O)Nc2c(C)n(C)n(-c3ccccc3)c2=O)c1 (configuration not stated),8.1,-7.9,1.3,-0.4,7.2
O=C(c1ccco1)n1nc(-c2ccc(Cl)cc2)nc1NCc1ccco1,0.2,-2.4,0.0,9.4*,14.3
Cc1sc(NC(=O)c2ccco2)nc1-c1ccc2c(c1)CC(C)N2C(=O)C1CC1 (configuration not stated),0.5,86.1*,-1.0,2.0,-3.5
CCOc1ccc(S(=O)(=O)NCCCN2CCOCC2)cc1,-17.6,92.0*,0.7,1.2,2.5
O=[N+]([O-])/C=C\c1ccc(N2CCCC2)c(F)c1,44.8,46.5,0.7,-0.5,3.3
O=C(Nc1cc(C(F)(F)F)cc(C(F)(F)F)c1)c1ccc(Cn2cc(C(F)(F)F)ccc2=O)cc1,22.3,10.5,3.3,2.8,77.8
COc1ccc(C(=O)CSc2nnc(-c3cc(C)cc(C)c3)o2)cc1,-12.4,-9.9,-0.1,10.0*,10.9
CCCCNC(=O)c1ccccc1NC(=O)CN(c1ccccc1)S(=O)(=O)N(C)C,8.2,64.7*,1.1,1.8,4.5
CCCCn1c(NC(=O)C2CCCCC2)nc2ccccc21,24.0,71.5*,0.3,-0.1,1.7
COc1ccc(/C=N/n2c(SC)nnc2-c2ccccc2)cc1C,24.4,63.4*,0.1,0.3,15.9
Cc1[nH]c2ccccc2c1C(=O)CN1C(=O)NC2(CC(C)CC(C)(C)C2)C1=O (configuration not stated),3.1,89.9*,-0.6,1.9,-17.8
Fc1ccc(-n2nnc(-c3cccnc3)n2)cc1,-0.2,3.4,0.5,0.7,2.6
COc1ccc(C(C#N)c2ccc(=O)[nH]n2)cc1 (configuration not stated),5.0,-4.1,0.0,1.1,-2.3
CN(Cc1ccccc1)c1ncnc(N)c1[N+](=O)[O-],-12.3,7.4,0.2,1.5,1.8
CCN(Cc1ccccc1)C(c1ccncc1)c1nnnn1C(C)(C)C (configuration not stated),3.0,11.4,2.5,0.6,28.6
O=C(Cn1cc2c(n1)CCCC2)NC1CCN(Cc2ccccc2)CC1,-5.2,72.0*,-0.1,3.1,0.8
CCOC(=O)C1CCN(CC(O)COCc2cccs2)CC1 (configuration not stated),15.4,79.1*,-0.1,-1.1,-2.9
COc1cc(CCC(=O)NNC(=O)c2ccc(C)cc2)cc(OC)c1OC,-4.4,-2.2,0.7,0.8,4.5
COc1ccc(C2C(C#N)=C(/N=C/N3CCN(C)CC3)OC3=C2C(=O)CC(C)(C)C3)cc1OC (configuration not stated),-9.4,63.9*,0.2,0.9,1.4
CC(OC(=O)c1cc(-c2cccnc2)nc2ccccc12)C(=O)Nc1ccc2ccccc2c1 (configuration not stated),13.5,74.9*,9.9,5.2,6.1
Cc1ccc(S(=O)(=O)N2CCN(C3CCN(Cc4ccccc4)CC3)CC2)cc1,5.8,97.8*,0.3,0.3,0.6
SMILES,WT yeast gro inh,Lmaj promast,ABCB1 block,RAM network inh,ABCG2 inh
CCc1ccc(S(=O)(=O)NCCc2cn3cccc(C)c3n2)s1,-3.0,1.2,0.4,-0.1,1.5
Clc1ccc(/C=C/c2nc3ccccc3[nH]2)cc1,17.1,30.5,0.0,-0.8,-0.3
Cc1noc(C)c1COc1ccc(C(=O)OCC(=O)Nc2ccc3c(c2)OCO3)cc1,-1.0,-3.7,0.3,4.9,2.1
Cc1[nH][nH]c(=O)c1C(c1ccc(-c2ccc(C(=O)O)cc2)o1)c1c(C)[nH][nH]c1=O,-9.3,-6.1,-0.2,0.3,-0.4
Cc1cc(N2CCN(C)CC2)nc2ccc(NC(=O)c3cccnc3Cl)cc12,-0.9,99.4*,1.0,0.9,2.9
Cc1c(Cl)c(C(=O)NNC(=S)Nc2ccc(F)cc2)nn1C,0.8,-4.1,-0.1,1.7,0.6
CCC(C)NCCOc1ccccc1C (configuration not stated),9.9,18.4,0.4,3.1,9.6
CCOC(=O)C(CC)(CC)C(=O)/C=C/c1cccc(Br)c1,x,100.0*,x,x,x
CCOC(=O)c1c(C)[nH]c(C)c1C(=O)COC(=O)c1ccc(S(=O)(=O)N(CC)CC)cc1,0.3,5.3,-2.1,8.7*,2.6
CCOC(=O)C1CCN(Cc2ccccc2C(F)(F)F)CC1,-5.4,-5.1,0.3,0.4,1.0
O=C(OCc1cc(Cl)ccc1OC(F)F)c1cncc(Br)c1,59.5*,-7.7,0.1,1.7,4.1
CN1CCN(c2ccc(Cl)cc2NC(=O)c2ccc(S(=O)(=O)N3CCCCCC3)cc2)CC1,5.6,88.0*,3.8,-0.8,0.9
CCCCCCCOc1ccc(-c2ccc(C#N)cn2)cc1,14.8,38.6,0.2,10.4*,18.7
Cc1cccc(OCc2n[nH]c(=S)n2Cc2ccccc2)c1,65.4*,3.5,-0.8,0.1,0.1
COc1ccc(C(=O)C2CCCN(Cc3cccn3-c3ccccn3)C2)c(OC)c1 (configuration not stated),13.3,92.1*,0.9,-0.4,3.0
CCC(C)c1ccc(NC(=S)NCc2cccs2)cc1 (configuration not stated),6.1,67.2*,0.3,3.7,2.9
CN1CCCN(Cc2nc(-c3cccc(C(F)(F)F)c3)no2)CC1,11.5,99.2*,0.7,0.0,4.6
C=CCNC(=O)c1ccccc1NC(=O)C1COc2ccccc2O1 (configuration not stated),-11.0,9.0,0.1,6.0,3.1
Cc1ccc(C(=O)CSc2nnc(COc3cccc(C)c3)o2)cc1,-1.0,-7.4,0.0,9.9*,0.0
Cc1nc(Cl)sc1C(=O)Nc1cccc2ccccc12,-12.2,2.7,0.7,0.4,7.8
Cc1ccc(/C(C#N)=C\c2cn(C)c3ccccc23)cc1,52.8,3.5,0.3,8.9*,4.5
Cc1ccc(C(=O)CC2C(=O)N(c3ccccc3)C(=S)N2c2ccccc2)cc1 (configuration not stated),30.3,58.7*,4.6,3.6,3.1
CO/N=C\c1cc(C(=O)c2ccc(Cl)cc2Cl)cn1C,60.2*,6.7,1.1,0.8,14.8
CN(C)CCNC(=O)COc1ccc(Cl)cc1Cl,-20.8,0.1,1.2,1.9,3.1
OC1(c2ccc3ccccc3c2)CCN(Cc2ccccc2)C1 (configuration not stated),12.9,93.9*,1.0,1.6,1.8
O=C(N/N=C/c1cccc(OC(=O)N2CCOCC2)c1)c1cccs1,7.8,-4.3,1.2,0.4,19.1

# Screening data: PubChem BioAssay, several laboratories
